Compound activity from PubChem.
ROMK mod: ROMK potassium channel modulators, primary screen, cell-based, thallium flux, MLSMR library; 130,000 compounds, 2% hits; Tet-inducible ROMK, thallium flux fluorescence; actives lie on both sides; B-score at 10 µM; AID 1918, 2009; ATP-sensitive inward rectifier potassium channel 1 (Homo sapiens), P48048;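 active = signal ratio slope over the read window, or its plate-corrected B-score, at least 3 SD from the plate mean, either direction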;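 note: B-score of the F/F0 ratio slope over 7 to 12 s after thallium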
Target sequence (P48048 whole entry, looked up): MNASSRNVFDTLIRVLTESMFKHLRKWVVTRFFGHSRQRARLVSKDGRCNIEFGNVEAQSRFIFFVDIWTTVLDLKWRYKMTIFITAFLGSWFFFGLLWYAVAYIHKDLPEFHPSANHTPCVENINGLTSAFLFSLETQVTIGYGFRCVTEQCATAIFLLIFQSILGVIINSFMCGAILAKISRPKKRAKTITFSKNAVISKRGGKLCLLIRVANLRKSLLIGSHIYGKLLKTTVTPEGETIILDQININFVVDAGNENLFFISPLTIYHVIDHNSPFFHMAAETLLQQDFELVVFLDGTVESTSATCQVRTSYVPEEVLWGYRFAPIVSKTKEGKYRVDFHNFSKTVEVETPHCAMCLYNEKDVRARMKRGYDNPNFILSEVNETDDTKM
Calb biofilm kill: clotrimazole potentiators killing C. albicans biofilm, primary screen, 4-compound mixtures. C. albicans biofilm persisters + clotrimazole, fluorescence viability; primary screen in compound mixtures of four per well. inhibition, % at 7.6 µM. 120,000 compounds, 0.02% hits. AID 1242, 2008;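 active = inhibition above 30.3% in the primary screen of four-compound pools, then above 30% when the compound was retested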;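 note: compounds exposed to preformed 24 h biofilms for 48 h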
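Test system: C. albicans biofilms. Buffer or medium: RPMI/MOPS medium, pH 7.0. Timing: 48 h compound exposure at 37 °C. Technique: Alamar Blue fluorescence. Evaluation: percent inhibition of biofilm viability.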
ROMK retest: ROMK channel modulator hit retest, confirmation, cell-based, thallium flux, duplicate, resupplied hits | shares compounds with ROMK mod | fluorescence ratio; stronger effect = lower value | normalized thallium flux (F/F0 slope) at 10 µM | 3,000 compounds, 54% hits;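 active = Flux at 10 µM at least 3 SD below or above vehicle control mean in one or both replicates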
Numbers stand for hits. The full list was thinned out, with hits kept by preference.

How did Cc1cc(SCC(=O)c2ccc(O)c(O)c2)n2nc(C)c(-c3ccccc3)c2n1 do in these assays?
Calb biofilm kill: inactive

What do the screens show for `COC(=O)N/N=C/c1cc(C)n(-c2ccccc2)c1C`?
ROMK mod: inactive; Calb biofilm kill: inactive

What do the screens show for `COc1ccc(/C=N/NC(=O)c2cccnc2)cc1COc1ccc([N+](=O)[O-])cc1`?
ROMK mod: 4.7; Calb biofilm kill: inactive; ROMK retest: inactive

What do the screens show for `O=C(Nc1ccc(OCC(=O)N2CCC(Cc3ccccc3)CC2)cc1)c1ccco1`?
ROMK mod: -3.1; ROMK retest: 0.067

Results for O=C(NNC(=S)NC1CCCCC1)c1sc2ccccc2c1Cl ?
ROMK mod: inactive; Calb biofilm kill: inactive

Results for O=C1C2C(c3cccc(/C=C/c4ccccc4)c3)CC=CC2C(c2ccc(C(F)(F)F)cc2)N1Cc1ccccc1 (configuration not stated) ?
Calb biofilm kill: inactive; ROMK retest: inactive

What do the screens show for `CC(=O)Nc1ccc(OCC(=O)N2CCC(Cc3ccccc3)CC2)cc1`?
ROMK mod: inactive; Calb biofilm kill: inactive

Results for O=C(COC(=O)c1cccnc1Cl)c1ccc2c(c1)OCCO2 ?
ROMK mod: inactive; Calb biofilm kill: inactive

How did C=CC[C@@H]1C=C[C@H](O/N=C/c2ccc(C(=O)N3[C@H](c4ccc(C)cc4)[C@@H](C)CC[C@H]3C(=O)OC)cc2)[C@@H](CO)O1 do in these assays?
ROMK mod: inactive; Calb biofilm kill: inactive

Results for CCOc1cccc(NC(=O)/C(C#N)=C\c2cccnc2)c1 ?
ROMK mod: -3.3; Calb biofilm kill: inactive; ROMK retest: 0.047

How did CCCN(C(=O)CSc1nnnn1C)C1CCS(=O)(=O)C1 (configuration not stated) do in these assays?
ROMK mod: inactive; Calb biofilm kill: inactive; ROMK retest: inactive

Results for COC(=O)C(CC(=O)c1cccc(OC)c1)c1ccc(F)cc1 (configuration not stated) ?
ROMK mod: inactive; Calb biofilm kill: inactive

How did Cc1noc(C)c1CSCc1ccc(Cl)cc1 do in these assays?
Calb biofilm kill: inactive

What do the screens show for `COc1ccc(Cl)cc1NC(=O)CSc1nncn1-c1cccnc1`?
ROMK mod: inactive

How did CC1=CC(C)(C)N(S(=O)(=O)c2ccc(F)cc2)c2ccc(C)cc21 do in these assays?
ROMK mod: inactive

What do the screens show for `CCc1cccc(C)c1NC(=S)N(CCN(C)C)C(C)c1cccnc1` (configuration not stated)?
ROMK mod: inactive; Calb biofilm kill: inactive

What do the screens show for `Cc1ccnc(SCC(=O)Nc2c(C)n(C)n(-c3ccccc3)c2=O)n1`?
ROMK mod: inactive

How did O=C(NCc1ccc2c(c1)CCO2)Nc1ccccc1 do in these assays?
Calb biofilm kill: inactive

How did CCn1cc(C(=O)N2CCN(c3ccccc3F)CC2)c(=O)c2ccc(C)nc21 do in these assays?
Calb biofilm kill: inactive

How did N#CC1=C(N)SC(N)=C(C#N)C1c1ccc([N+](=O)[O-])cc1 do in these assays?
ROMK mod: inactive; Calb biofilm kill: inactive

What do the screens show for `COc1ccc(N=CC2=C(Nc3ccc(OC)cc3)c3c(C)nn(-c4ccccn4)c3CC2)cc1`?
ROMK mod: inactive

Results for Cc1ccc(C(=O)OCC(=O)Nc2ccc(N(C)C)cc2)cc1NC(=O)c1ccco1 ?
ROMK mod: inactive

How did Cc1ccc(/C=C2/C(=O)ON=C2c2ccccc2)o1 do in these assays?
Calb biofilm kill: inactive; ROMK retest: 0.04

Results for Cc1nn(C)c(C)c1CCC(=O)O ?
ROMK mod: inactive; Calb biofilm kill: inactive

How did O=C(COc1nsnc1N1CCOCC1)N/N=C/c1ccccc1O do in these assays?
ROMK mod: inactive; Calb biofilm kill: inactive

What do the screens show for `COC1(OC)N=C(N)C2(C#N)C(c3ccc(F)cc3)C12C#N` (configuration not stated)?
ROMK mod: inactive

Results for O=c1c2cc(N3CCOCC3)ccc2[nH]c(=S)n1Cc1cccc(Cl)c1 ?
ROMK retest: inactive

What do the screens show for `CC(C(=O)NC1CCCc2ccccc21)N1CCN(c2ccc(F)cc2)CC1` (configuration not stated)?
Calb biofilm kill: inactive

Results for COc1cc(C=C2C(=O)c3ccccc3C2=O)ccc1O ?
Calb biofilm kill: inactive

What do the screens show for `OCCC1CN(Cc2cnc(-c3cccc4ccccc34)nc2)CCN1C1CCCCC1` (configuration not stated)?
ROMK mod: inactive; Calb biofilm kill: inactive

What do the screens show for `CCOC(=O)C1=C(N)OC(CCl)=C(C#N)C1c1ccsc1` (configuration not stated)?
ROMK mod: -3.47; Calb biofilm kill: inactive; ROMK retest: 0.0602

Results for NC(=O)c1ccc2c(=O)n3c(-c4cc(Cl)c(N)c(Cl)c4)csc3nc2c1 ?
Calb biofilm kill: inactive

Results for Cc1sc2ncn3c(C)nnc3c2c1C ?
ROMK retest: inactive

How did COc1ccc(NC(=S)N/N=C/c2cccn2Cc2ccccc2F)cc1 do in these assays?
ROMK mod: inactive; Calb biofilm kill: inactive

How did C=CCn1c(SCc2c(C)noc2C)nc2cc(C(=O)O)ccc2c1=O do in these assays?
ROMK mod: 6; ROMK retest: inconclusive

Results for O=C1S/C(=C\c2ccc(O)c([N+](=O)[O-])c2)C(=O)N1Cc1cccc([N+](=O)[O-])c1 ?
Calb biofilm kill: inactive

Results for FC(F)(F)c1cccc(Cn2c3[n+](c4ccc(C(F)(F)F)cc42)CCCCC3)c1 ?
ROMK mod: inactive; Calb biofilm kill: inactive

Results for CCn1cc(C(=O)O)c(=O)c2cc(F)c(N3CCN(S(=O)(=O)c4ccc(NC(=O)OC)cc4)CC3)cc21 ?
ROMK mod: inactive; Calb biofilm kill: inactive

What do the screens show for `O=S(=O)(Cc1ccccc1)Nc1ccc(S(=O)(=O)NCC2CCCO2)cc1` (configuration not stated)?
ROMK retest: inactive

How did Cc1csc(SCC(=O)Nc2ccccc2[N+](=O)[O-])n1 do in these assays?
ROMK mod: -19; Calb biofilm kill: inactive; ROMK retest: inconclusive

What do the screens show for `CCOC(=O)C1(Cc2ccccc2Cl)CCN(C(=O)CCn2ccnc2C)CC1`?
ROMK mod: inactive; Calb biofilm kill: inactive

How did O=C(COC(=O)Cc1ccc(Cl)cc1)Nc1cc(S(=O)(=O)N2CCOCC2)ccc1N1CCCC1 do in these assays?
ROMK mod: -4.3; Calb biofilm kill: inactive; ROMK retest: 0.061

What do the screens show for `CN1CC=C2C(C#N)=C(N)C(C#N)(C#N)[C@H](c3cccc(Cl)c3)C2C1` (some centres not stated)?
ROMK mod: -3.8; ROMK retest: 0.045

What do the screens show for `Cc1cc(C(=O)NN)c(Cl)cc1Cl`?
ROMK mod: inactive; Calb biofilm kill: inactive

Results for Cc1cccc2sc(N(CCCN(C)C)C(=O)CN3C(=O)c4ccccc4C3=O)nc12 ?
ROMK mod: inactive; Calb biofilm kill: inactive

What do the screens show for `N#Cc1c(NCCN)nc(-c2ccccc2)c2c1CCCC2`?
ROMK mod: -4; ROMK retest: 0.05

Results for Cc1nn(C)c(C(=O)Sc2cccc(Cl)c2)c1[N+](=O)[O-] ?
ROMK mod: -2.9; Calb biofilm kill: inactive; ROMK retest: 0.064

What do the screens show for `CCC(=O)N1CCc2cc(S(=O)(=O)N3CCN(c4ccccn4)CC3)ccc21`?
ROMK mod: 3.6; ROMK retest: inactive

What do the screens show for `C=C1c2ccccc2NC(=S)N1Cc1ccc2c(c1)OCO2`?
ROMK mod: inactive; Calb biofilm kill: inactive
